These results are taken from ChEMBL document CHEMBL1132225, “Novel antidiabetic and hypolipidemic agents. 3. Benzofuran-containing thiazolidinediones” (J Med Chem, 1999).

Where “and” joins values, the source holds several entries; their conditions need not be identical. Equal entries are not always repeated. Calls of active or inactive are those of the source. No cut-off for these calls is given here.

Data set [1] is described as follows: Pharmacokinetic Parameter, half life period measured in Female Wistar Rats at 100 mg/kg by po administration. Format: ADME, organism-based. Also noted: dose 100 mg/kg, route oral. To be noted: rat, in vivo.
Data set [2] can be described thus: Pharmacokinetic Parameter, Tmax is the time at which maximum concentration (Cmax) is reached in Female Wistar Rats at 100 mg/kg by po administration. Format: ADME, organism-based. Also noted: dose 100 mg/kg, route oral. The conditions noted are these: rat, in vivo.
Data set [3] is described as follows: Pharmacokinetic Parameter, AUC (0-infinity) is the area under the plasma concentration versus time curve extrapolated to infinity in Female Wistar Rats at 100 mg/kg by po administration. To be noted: rat, read-out: AUC 0-infinity. Also noted: time infinity, dose 100 mg/kg, route oral. It is filed as ADME, organism-based.
Data set [4] in a line: Pharmacokinetic Parameter, AUC (0-t) is the area under the plasma concentration versus time curve in Female Wistar Rats at 100 mg/kg by po administration. To be noted: rat. Format: ADME, organism-based. Further details: dose 100 mg/kg, route oral.
Data set [5] in a line: Pharmacokinetic Parameter, Cmax is observed maximum plasma concentration in Female Wistar Rats at 100 mg/kg by po administration. It is filed as ADME, organism-based. Further details: dose 100 mg/kg, route oral. The conditions noted are these: rat.
The species named for data set [6] is Rattus norvegicus. The data set can be described thus: The AUC(0-infinity) values in female wistar rats. It is filed as ADME, organism-based. Further details: time infinity. The conditions noted are these: in vivo.
The species entered for data set [7] is Rattus norvegicus. Put plainly: The AUC(0-t)values in female wistar rats. It is filed as ADME, organism-based. To be noted: in vivo.
Data set [8] can be described thus: Pharmacokinetic Parameter, Kel is elimination rate constant in Female Wistar Rats at 100 mg/kg by po administration. Format: ADME, organism-based. Further details: dose 100 mg/kg, route oral. To be noted: rat, in vivo.
Data set [9] in a line: The Kel values in female wistar rats. It is filed as ADME, organism-based. The conditions noted are these: rat, in vivo.
Data set [10] is described as follows: The Cmax values in female wistar rats. To be noted: rat, in vivo. It is filed as ADME, organism-based.
A short description of data set [11]: The half life period in female wistar rats. Format: ADME, organism-based. The conditions noted are these: rat, in vivo. Put shortly:
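Female Wistar rats (200–225 g), fasted 12 h overnight with water, fed 3 h post-dose; single 100 mg/kg oral dose as 0.5% CMC suspension. Retro-orbital blood sampled at multiple times; 0.2 mL plasma extracted, analysed by reverse-phase C18 HPLC with internal standard. Parameters by noncompartmental analysis; mean ± SD, n = 4.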

Data set [12] can be described thus: The Tmax values in female wistar rats. It is filed as ADME, organism-based. To be noted: rat, in vivo.
The species named for data set [13] is Mus musculus. The data set can be described thus: Percent reduction of plasma glucose after 6 days of treatment (various doses). It is filed as functional.
The species entered for data set [14] is Mus musculus. Put plainly: The compound was tested for percent reduction of plasma triglyceride after 6 days of treatment. Format: functional. Also noted: concentration or dose not given beside the values.
The subject of data set [15] is Mus musculus. Put plainly: Percent reduction of plasma glucose (PG) after 6 days of treatment. It is the mean of standard deviation observed in plasma glucose (PG) in db/db mice at dose of 200 mg/kg/day. It is filed as functional. To be noted: route oral.
The test system of data set [16] is Mus musculus. The data set can be described thus: Percent reduction of plasma glucose (PG) after 6 days of treatment. It is the mean of standard deviation observed in plasma glucose (PG) in db/db mice at dose of 30 mg/kg/day; NA = Not Active. Format: functional, organism-based.
Data set [17] has as its system Mus musculus. The data set can be described thus: Percent reduction in plasma triglyceride (TG) after 6 days of treatment. It is the mean of standard deviation observed in plasma triglyceride (TG) in db/db mice at dose of 200 mg/kg/day. The conditions noted are these: route oral. It is filed as functional.
For data set [18], the system named is Mus musculus. Put plainly: Percent reduction in plasma triglyceride (TG) after 6 days of treatment. It is the mean of standard deviation observed in plasma triglyceride (TG) in db/db mice at dose of 30 mg/kg/day; NA = Not Active. It is filed as functional, organism-based.
In data set [19] the target is T1, Peroxisome proliferator-activated receptor alpha (Homo sapiens) (UniProt Q07869).
T1 sequence (whole entry): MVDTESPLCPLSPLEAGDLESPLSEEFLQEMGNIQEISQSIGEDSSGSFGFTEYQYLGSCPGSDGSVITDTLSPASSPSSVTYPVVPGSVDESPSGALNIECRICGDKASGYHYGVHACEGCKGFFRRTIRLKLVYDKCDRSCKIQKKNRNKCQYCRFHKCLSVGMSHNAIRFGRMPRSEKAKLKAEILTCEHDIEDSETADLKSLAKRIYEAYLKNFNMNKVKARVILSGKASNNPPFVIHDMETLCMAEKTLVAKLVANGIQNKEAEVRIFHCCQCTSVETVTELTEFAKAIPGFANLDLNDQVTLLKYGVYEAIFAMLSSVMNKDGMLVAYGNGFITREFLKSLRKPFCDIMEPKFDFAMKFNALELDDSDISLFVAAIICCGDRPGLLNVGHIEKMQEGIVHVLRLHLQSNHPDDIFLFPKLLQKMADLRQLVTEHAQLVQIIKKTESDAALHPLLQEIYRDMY
The data set can be described thus: Compound was tested for fold transactivation of human Peroxisome proliferator activated receptor alpha at 50 uM.

In data set [20] the test system is Mus musculus. Put plainly: Percent reduction of plasma glucose (PG) after 6 days of treatment. It is the mean of standard deviation observed in plasma glucose (PG) in db/db mice at dose of 100 mg/kg/day. To be noted: route oral. Format: functional.
Data set [21] deals with Mus musculus. The data set can be described thus: Percent reduction of plasma glucose (PG) after 6 days of treatment. It is the mean of standard deviation observed in plasma glucose (PG) in db/db mice at dose of 30 mg/kg/day. Format: functional. The conditions noted are these: route oral.
Data set [22] has as its system Mus musculus. The data set can be described thus: Percent reduction in plasma triglyceride (TG) after 6 days of treatment. It is the mean of standard deviation observed in plasma triglyceride (TG) in db/db mice at dose of 100 mg/kg/day. Format: functional. The conditions noted are these: route oral.
The subject of data set [23] is Mus musculus. Put plainly: Percent reduction in plasma triglyceride (TG) after 6 days of treatment. It is the mean of standard deviation observed in plasma triglyceride (TG) in db/db mice at dose of 30 mg/kg/day. Format: functional. To be noted: route oral.

What is called half-life is how long it takes for the measured level to halve. Usually Tmax stands for the time at which the peak concentration occurs. As a reminder, the AUC(0-t) is the area under the concentration-time curve up to a stated or last time point. One may read the Cmax as the maximum level reached in the sampled fluid or tissue. Usually AUC stands for concentration integrated over time. As to `Cc1c(C)c2c(c(C)c1O)CCC(C)(COc1ccc(CC3SC(=O)NC3=O)cc1)O2` (configuration not stated) [TROGLITAZONE], the half-life in [1] and in [11] was 4.01 h in each case. Besides, the Tmax in [2] and in [12] was 2.25 h in each case. The AUC(0-inf) in [3] is 27400 ng·h/mL. Also, the AUC(0-t) in data set [4] came out at 25900 ng·h/mL. Moreover, the Cmax in data set [5] and in [10] was 5470 ng/mL in each case. Moreover, the AUC in the data set filed under Rattus norvegicus [6] was 27400 ng·h/mL; in the data set listed under Rattus norvegicus [7], 25900 ng·h/mL. The k el in data set [8] and in data set [9] was 5.56e-05 s⁻¹ throughout. Besides, the Reduction in the data set filed under Mus musculus [13] turned out to be 26%; in the data set filed under Mus musculus [14], 50%. This compound also yielded a PG in the data set with Mus musculus [15] of 26%. In the data set on Mus musculus [16], the PG result is “inactive”. Besides, the TG in the data set with Mus musculus [17] is 50%. Also, the TG entry in the data set with Mus musculus [18] is “inactive”. The compound also came in with a Transactivation in data set [19] of 1.12 fold.

With `Cc1c(C)c2c(c(C)c1OCc1ccccc1)C(CN1CCC[C@H]1COc1ccc(/C=C3\SC(=O)NC3=O)cc1)C(C)(C)O2` (some centres not stated), the half-life in data set [1] and in data set [11] was 13.1 h in each case. The Tmax in [2] and in data set [12] was 3.5 h in each case. Also, the AUC(0-inf) in data set [3] is 23600 ng·h/mL. The AUC(0-t) in [4] is 15500 ng·h/mL. For the same compound, the Cmax in data set [5] and in data set [10] was 1250 ng/mL in each case. Also, the values for the AUC in the data set filed under Rattus norvegicus [6] and in the data set listed under Rattus norvegicus [7] were 23600 ng·h/mL and 15500 ng·h/mL, respectively. In addition, the k el in data set [8] and in [9] was 1.39e-05 s⁻¹ in each case. The Reduction was 66% and 40% in the data set filed under Mus musculus [13]; 52% and 38% in the data set listed under Mus musculus [14]. Further, the PG in the data set with Mus musculus [20] is 66%; with Mus musculus [21] it was 40%. Further, the figures for the TG in the data set with Mus musculus [22] and in the data set with Mus musculus [23] were 52% and 38%, respectively.
